We go through five compounds from article PMC4770456 (Food chemistry, 2016).

In data set [1] the target is PARP-1 (Homo sapiens, UniProt P09874). In words: PARP-1 inhibitory assay. It counts as biochemical. The procedure, abridged: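 Wells were histone-coated overnight at 4°C, blocked, then given activated DNA in PARP-1 and assay buffers. Test compound, diluted in 10% DMSO, was added before PARP-1 enzyme, followed by 1 h at 20°C. After washing, streptavidin-HRP was added (30 min, 20°C), then chemiluminescent substrate, with luminescence read at 410 nm. IC50 from triplicate measurements.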
PARP-1, sequence (P09874 whole entry): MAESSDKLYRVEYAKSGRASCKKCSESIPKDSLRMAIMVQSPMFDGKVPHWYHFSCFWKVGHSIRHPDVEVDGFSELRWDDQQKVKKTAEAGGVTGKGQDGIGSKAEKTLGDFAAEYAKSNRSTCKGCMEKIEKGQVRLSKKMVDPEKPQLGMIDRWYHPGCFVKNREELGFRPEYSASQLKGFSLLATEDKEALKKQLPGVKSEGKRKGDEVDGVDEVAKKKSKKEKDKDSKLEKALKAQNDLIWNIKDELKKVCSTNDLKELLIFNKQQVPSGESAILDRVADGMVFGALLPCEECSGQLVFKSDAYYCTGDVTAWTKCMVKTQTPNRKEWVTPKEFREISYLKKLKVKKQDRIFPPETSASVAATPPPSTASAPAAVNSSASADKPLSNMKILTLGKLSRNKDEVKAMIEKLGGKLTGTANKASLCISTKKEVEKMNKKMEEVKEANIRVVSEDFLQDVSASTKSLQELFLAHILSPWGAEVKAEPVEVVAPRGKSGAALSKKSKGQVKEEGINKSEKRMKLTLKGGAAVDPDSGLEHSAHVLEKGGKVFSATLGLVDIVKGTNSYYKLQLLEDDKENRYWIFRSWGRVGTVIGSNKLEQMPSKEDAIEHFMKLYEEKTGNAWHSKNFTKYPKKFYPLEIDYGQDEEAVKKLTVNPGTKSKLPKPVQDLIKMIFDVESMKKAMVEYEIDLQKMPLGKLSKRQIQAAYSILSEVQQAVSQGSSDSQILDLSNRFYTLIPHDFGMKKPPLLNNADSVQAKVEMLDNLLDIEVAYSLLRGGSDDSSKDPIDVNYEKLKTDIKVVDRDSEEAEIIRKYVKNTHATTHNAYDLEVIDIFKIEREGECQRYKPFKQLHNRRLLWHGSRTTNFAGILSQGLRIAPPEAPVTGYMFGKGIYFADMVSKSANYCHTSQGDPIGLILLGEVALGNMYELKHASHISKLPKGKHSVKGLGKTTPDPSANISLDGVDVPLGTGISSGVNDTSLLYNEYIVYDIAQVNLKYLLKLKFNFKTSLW

Data set [2] concerns the target NF-κB p65 (Homo sapiens, UniProt Q04206). Kind of data set: NF-κB p65 inhibitory assay. It counts as cell-based.
Data set [3] has as its target K-Ras (Homo sapiens, UniProt P01116). In words: K-Ras inhibitory assay. The note with it: for K-Ras (HT-29) IC50: HT-29 cells, EGF 5 ng/ml. It counts as cell-based. The gist of the method:
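HT-29 cells in RPMI-1640 with penicillin/streptomycin were exposed to test compound for 3 h at 37°C, 5% CO2. They were then PBS-washed, stimulated with EGF (5 ng/ml, 2 min) and lysed with protease inhibitor. Protein was quantified, and Ras GTPase chemiluminescent ELISA used anti-K-Ras (1:5000, 1 h, room temperature) with HRP secondary and a luminescence read-out. IC50 from triplicate measurements.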

Data set [4] relates to HT-29 cells. Kind of data set: SRB cytotoxicity assay. It counts as cell-based, human. The note with it: for pEC50: read-out: Cytotoxicity EC50.
The mark [5] stands for this setting: read-out: PARP-1 IC50, enzyme assay.
[6] abbreviates: read-out: Cytotoxicity (HT-29) IC50, HT-29 cells, 72 h, SRB.

SMILES strings stand for the structures. pEC50, pIC50: −log10 of the molar value. Like-named read-outs stand apart in the source and are kept apart here.

K-Ras, sequence (P01116 1-188 isoform P01116-2): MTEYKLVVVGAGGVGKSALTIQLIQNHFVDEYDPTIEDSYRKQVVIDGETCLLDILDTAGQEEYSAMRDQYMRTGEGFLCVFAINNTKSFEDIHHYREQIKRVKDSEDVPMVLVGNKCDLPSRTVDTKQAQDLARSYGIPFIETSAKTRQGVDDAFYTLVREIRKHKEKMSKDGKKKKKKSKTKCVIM
NF-κB p65, sequence (Q04206 whole entry): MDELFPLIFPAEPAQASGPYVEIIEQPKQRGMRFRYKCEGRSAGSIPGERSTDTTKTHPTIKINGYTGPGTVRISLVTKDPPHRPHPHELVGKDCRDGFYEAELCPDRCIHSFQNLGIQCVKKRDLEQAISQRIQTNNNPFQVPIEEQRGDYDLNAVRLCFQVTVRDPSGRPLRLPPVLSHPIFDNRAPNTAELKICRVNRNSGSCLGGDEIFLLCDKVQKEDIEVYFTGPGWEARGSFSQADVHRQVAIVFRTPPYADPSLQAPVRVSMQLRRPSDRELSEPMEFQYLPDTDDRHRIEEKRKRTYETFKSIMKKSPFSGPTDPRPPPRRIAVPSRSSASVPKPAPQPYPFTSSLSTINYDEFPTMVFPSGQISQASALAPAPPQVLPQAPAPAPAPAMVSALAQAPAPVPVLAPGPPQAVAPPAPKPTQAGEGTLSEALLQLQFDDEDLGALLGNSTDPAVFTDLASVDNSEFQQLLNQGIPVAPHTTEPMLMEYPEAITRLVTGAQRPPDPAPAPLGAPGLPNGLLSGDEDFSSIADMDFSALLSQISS

`CC=Cc1cc(OC)cc(C(C)C(O)c2cc(OC)c(OC)c(OC)c2)c1` (centres unmarked) [Compound 1]: the negative logarithm of the IC50 (pIC50) in data set [1] was 5.52; in data set [3], 4.98. In data set [2] (HeLa cells), the “NF-κB inhibitory activity (in words)” value is reported as “no NF-κB inhibitory activity”. Also, the “NF-κB (HeLa) IC50” value in data set [2] (p65, HeLa cells, TNFα) is “Not active”.
With `C=CCc1cc(OC)c(OC(C)C(OC(C)=O)c2ccc(OC)c(OC)c2)c(OC)c1` (stereo not drawn) [Compound 2, benzenemethanol, α-[(1, R)-1-[2,6-dimethoxy-4-(2-propen-1-yl)phenoxy]ethyl]-3,4-dimethoxy-1-acetate], in data set [1] (setting [5]), the pIC50 is 9.00. In data set [3], the “K-Ras (HT-29) IC50” value is reported as “Not active”.
`C=CCc1cc(OC)c(OC(C)C(OC(C)=O)c2ccc3c(c2)OCO3)c(OC)c1` (stereo not drawn) [Compound 4, 1,3-benzodioxole-5-methanol,α-[1-[2,6-dimethoxy-4-(2-propenyl)phenoxy]ethyl]-acetate]: the pIC50 in data set [2] (read-out: NF-κB (HeLa) IC50, p65, HeLa cells, TNFα) was 8.47; in data set [4] (setting [6]) it was 7.62. In data set [4] (HT-29 cells, 72 h, SRB), the pEC50 is 7.62. Also, the “K-Ras (HT-29) IC50” value in data set [3] is recorded as “Not active”.
Take `C/C=C/c1cc(OC)c2c(c1)C(C)C(c1cc(OC)c(OC)c(OC)c1)O2` (centres unmarked) [Compound 5, benzofuran, 2,3-dihydro-7-methoxy-3-methyl-5-(1E)-1-yl-2-(3,4,5-trimethoxyphenyl)]: the pIC50 is 5.51 in data set [1] (setting [5]) and 8.52 in data set [4] (setting [6]). Moreover, in data set [2] (p65, HeLa cells, TNFα), the “NF-κB (HeLa) IC50” value was “Not active”. Also, in data set [4] (HT-29 cells, 72 h, SRB), the pEC50 was 8.52. For the same compound, the “K-Ras (HT-29) IC50” value in data set [3] is listed as “Not active”.
With `CC(=O)O[C@H]1C(=O)[C@@]2(C)[C@H]([C@H](OC(=O)c3ccccc3)[C@]3(O)C[C@H](OC(=O)[C@H](O)[C@@H](NC(=O)c4ccccc4)c4ccccc4)C(C)=C1C3(C)C)[C@]1(OC(C)=O)CO[C@@H]1C[C@@H]2O` [paclitaxel, reference compound], in data set [4] (Homo sapiens, HT-29, 72 h), the pEC50 is 9.30. Moreover, the pIC50 in data set [4] (Homo sapiens, HT-29, read-out: Cytotoxicity (HT-29) IC50) is 9.30.
